SIAE inh – blocks human sialic acid acetylesterase; Q9HAT2; SIAE FP-Rh probe binding, fluorescence polarization; inhibition, % at 9.66 µM; 0.69% of 370,000 active; AID 1053197;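 active = inhibition above a cutoff: mean of compounds within the control limits plus 3 SD of those, cut at about 17% in these data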;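 also: 0% = plate median of compound wells and 100% = probe without SIAE protein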
HTRA1 inh – blocks human HTRA1 serine peptidase. Q92743. AID 504803. 0.5% of 340,000 active. inhibition, % at 5.96 µM. recombinant HTRA1, FP-rhodamine activity-based probe, fluorescence polarization; in the data active = inhibition above about 36%;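 also: 0% = enzyme with DMSO and 100% = wells lacking enzyme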
Target sequence (Q92743 whole entry, looked up): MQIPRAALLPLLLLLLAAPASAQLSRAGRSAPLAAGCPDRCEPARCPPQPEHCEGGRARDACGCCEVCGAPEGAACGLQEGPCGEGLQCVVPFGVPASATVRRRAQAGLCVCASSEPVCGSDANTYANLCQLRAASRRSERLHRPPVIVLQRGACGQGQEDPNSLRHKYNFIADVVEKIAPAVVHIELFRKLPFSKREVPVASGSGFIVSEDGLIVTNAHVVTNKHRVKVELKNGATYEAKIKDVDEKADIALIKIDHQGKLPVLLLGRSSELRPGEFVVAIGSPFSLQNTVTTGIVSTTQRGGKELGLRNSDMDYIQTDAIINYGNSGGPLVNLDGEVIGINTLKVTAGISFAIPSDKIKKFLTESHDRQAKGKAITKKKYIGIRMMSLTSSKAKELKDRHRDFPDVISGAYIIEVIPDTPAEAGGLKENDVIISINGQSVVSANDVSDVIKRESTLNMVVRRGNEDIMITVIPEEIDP
TCR-CD3 inh – blocks the human TCR-CD3 interaction | TAMRA-labeled TCR probe fluorescence, biochemical | inhibition, % at 9.4 µM | 0.37% of 360,000 active | AID 651800; in the data active = inhibition above about 19%;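 also: recombinant mutant TCR 2C K166C tagged with TAMRA read by polarization; 0% = receptor in buffer alone and 100% = receptor with positive control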
mABHD4 FP – inhibitors of mouse ABHD4; Q8VD66; inhibition, % at 8.92 µM; AID 720543; purified mABHD4, FP-Rh probe fluorescence polarization; 0.54% of 370,000 active;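 active = inhibition exceeding the mean over every tested compound plus 3 SD, cut at about 30% in these data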;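 also: 0% = plate median of compound wells and 100% = S159A mutant with DMSO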
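Test system: mABHD4 protein; Read-out basis: % inhibition; Incubation: 45 min + 60 min at 25 °C; Repeats: single replicate; Technique: fluorescence polarization with parallel and perpendicular emission, 525/598 nm; Compound: 8.92 µM, single dose; Benchmarks: full inhibition S159A mutant plus DMSO, zero as sample-well median.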
PRMT1 inh – PRMT1 (human) inhibition, primary screen; Q99873; recombinant PRMT1, activity-based probe fluorescence polarization; inhibition, % at 2.79 µM; 1.3% of 370,000 active; AID 652257;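 active = inhibition above about 21% made by adding two undisclosed values, limit read from the data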
SIAE inh conf – confirmation of human SIAE inhibitors; SIAE FP-Rh activity-based probe, fluorescence polarization; inhibition, % at 9.66 µM; 13% of 2,300 active; shares compounds with SIAE inh;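 active = mean inhibition of the replicates above the hit cutoff set in the primary screen, cut at about 17% in these data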;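 also: 0% = SIAE with DMSO and probe and 100% = probe without SIAE; inhibitors lower polarization as more probe stays unbound to SIAE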
Numbers without * were called inactive. An excerpt weighted towards active compounds, which were near 2.6% of everything screened.

For COC(=O)c1cc(NC(=O)NC2CCCCN(Cc3cccc(Cl)c3)C2=O)cc(C(=O)OC)c1 (stereo not given) the results were SIAE inh 2.4, mABHD4 FP 1.6 and PRMT1 inh -0.8.
`COC(=O)[C@H](CC(C)C)N1Cc2nnn(CC3CCCCC3)c2-c2ccccc2S1(=O)=O` gave SIAE inh -3.3, mABHD4 FP 4.7 and PRMT1 inh 0.7.
For CCOC(=O)C1CN(S(C)(=O)=O)c2cc(CC(=O)OC)ccc2O1 (stereo not given) the results were SIAE inh 28.6*, HTRA1 inh 0.5, TCR-CD3 inh 5.5, mABHD4 FP 3.6, PRMT1 inh -0.5 and SIAE inh conf 5.3.
`CN1C(=O)[C@@]2(C3=C(CCCC3=O)OC3=C2C(=O)OC2(CCCCC2)C3)c2ccccc21` gave SIAE inh 6.3, TCR-CD3 inh 6.4, mABHD4 FP -0.1 and PRMT1 inh -1.0.
For C=CCn1c(CNC(=O)c2cccs2)nnc1SCC(=O)c1ccc(Br)cc1 the results were SIAE inh 28.3*, HTRA1 inh -12.5, TCR-CD3 inh 1.6, mABHD4 FP -5.3, PRMT1 inh -0.7 and SIAE inh conf 1.9.
For C[C@H](CO)N1C[C@H](C)[C@H](CN(C)S(=O)(=O)c2cccs2)Oc2ccc(NC(=O)Nc3ccc4c(c3)OCO4)cc2CC1=O the results were SIAE inh 20.9*, HTRA1 inh -5.4, TCR-CD3 inh -2.7, mABHD4 FP 4.0, PRMT1 inh -2.1 and SIAE inh conf 2.5.
`Nc1ccn([C@@H]2O[C@H](C(=O)N[C@H](Cc3ccccc3)C(=O)N3CCN(C(=O)N4CCCCC4)CC3)[C@@H](O)[C@H]2O)c(=O)n1` gave SIAE inh 23.4*, TCR-CD3 inh -3.1, mABHD4 FP 3.5, PRMT1 inh -2.8 and SIAE inh conf 18.4*.
`NC(=O)c1ncn([C@@H]2O[C@H](C(=O)N3CCCN(Cc4ccccc4F)CC3)[C@@H](O)[C@H]2O)n1` gave SIAE inh 80.5*, TCR-CD3 inh 5.8, mABHD4 FP -0.1, PRMT1 inh -4.1 and SIAE inh conf 87.8*.
Screening CCc1ccc(CCNC(=O)OC2CCC23CCC(c2ccccc2)CC3)cc1 (stereo not given) returned SIAE inh -5.0, mABHD4 FP -5.6 and PRMT1 inh 1.5.
For CCNC(=S)NN=C1c2ccccc2-c2ccccc21 the results were SIAE inh 24.1*, HTRA1 inh -33.0, TCR-CD3 inh -2.6, mABHD4 FP -1.4, PRMT1 inh 4.3 and SIAE inh conf 4.0.
For CC(C)(C)OC(=O)/C=C/[C@@H](CCCCl)Sc1ccc(C(C)(C)C)cc1 the results were SIAE inh 5.4, mABHD4 FP -4.5 and PRMT1 inh 3.5.
Cc1cccc(-c2nc(Nc3ccc(N4CCOCC4)cc3)c3ccccc3n2)c1 was read as SIAE inh 30.4*, HTRA1 inh 15.3, TCR-CD3 inh -2.5, mABHD4 FP 9.0, PRMT1 inh -1.5 and SIAE inh conf 6.1.
`COc1cccc2c1O/C(=N\O)C(C(=O)Nc1ccc(C)cc1)C2` (stereo not given) gave SIAE inh 20.5*, HTRA1 inh 2.3, TCR-CD3 inh 4.3, mABHD4 FP -5.6, PRMT1 inh -2.3 and SIAE inh conf 5.3.
`CCCS(=O)(=O)c1c(S(=O)(=O)CCC)c2c(N)cccn2c1C(=O)c1ccc(Br)cc1` gave SIAE inh -6.5, HTRA1 inh -1.6, TCR-CD3 inh -0.8, mABHD4 FP 9.4 and PRMT1 inh 13.9.
For CCc1ccccc1Nc1ccc(C(=O)O)cc1N the results were SIAE inh 2.6, HTRA1 inh 13.7, TCR-CD3 inh 11.9, mABHD4 FP 18.6 and PRMT1 inh 2.9.
Screening Cn1cnc2c(cnn2-c2ccccc2)c1=O returned SIAE inh 0.0, HTRA1 inh -3.8, TCR-CD3 inh 3.7, mABHD4 FP -2.9 and PRMT1 inh 1.1.
`Nc1[nH]c2cc(Cl)ccc2c1C(=O)NCCc1ccc(Cl)cc1` gave SIAE inh 18.9*, mABHD4 FP 19.0, PRMT1 inh 1.9 and SIAE inh conf 18.7*.
CCc1c(C)c2ccc(OCC(N)=O)cc2oc1=O was read as SIAE inh 24.4*, HTRA1 inh 4.1, TCR-CD3 inh -1.2, mABHD4 FP -2.0, PRMT1 inh -3.1 and SIAE inh conf 2.1.
Screening COc1cccc(CN2CCNC(=O)C2CC(=O)NCc2cn3ccccc3n2)c1OC (stereo not given) returned SIAE inh 21.7*, HTRA1 inh 2.2, TCR-CD3 inh 3.5, mABHD4 FP -4.6, PRMT1 inh -0.3 and SIAE inh conf -3.2.
Screening CNc1ccc(OC)cc1-n1cnc(-c2ccc([N+](=O)[O-])cc2)c1 returned SIAE inh 19.8*, HTRA1 inh -2.0, TCR-CD3 inh 1.5, mABHD4 FP 2.4, PRMT1 inh 0.6 and SIAE inh conf 8.4.
Cc1ccc(NC(=O)[C@H]2CC(=O)O[C@@H]2c2ccccc2)c(C)c1 was read as SIAE inh -3.8, mABHD4 FP -7.2 and PRMT1 inh 2.1.
Screening N=c1n(CCN2CCOCC2)c2ccccc2n1CC(=O)c1ccc(Cl)c(Cl)c1 returned SIAE inh 19.2*, HTRA1 inh -13.2, TCR-CD3 inh 2.4, mABHD4 FP -5.7, PRMT1 inh 2.3 and SIAE inh conf 3.3.
Cc1nc2cc(C(=O)N3CCN(C(=O)C(Cl)Cl)CC3)ccc2n1C1CCCC1 was read as SIAE inh -0.7, mABHD4 FP 7.5 and PRMT1 inh 0.6.
`C[C@H](CO)N1C[C@H](C)[C@H](CN(C)S(=O)(=O)c2ccccc2)Oc2ccc(NC(=O)NC3CCCCC3)cc2CC1=O` gave SIAE inh 29.6*, HTRA1 inh -2.0, TCR-CD3 inh -5.2, mABHD4 FP -7.2, PRMT1 inh 2.2 and SIAE inh conf -0.3.
COc1ccc(C(CCOC(=O)Oc2ccccc2)c2cc(OC)cc(OC)c2)cc1 (stereo not given) was read as SIAE inh -1.1, mABHD4 FP -8.1 and PRMT1 inh -4.1.
`Nc1ccc2c(c1)C(=O)c1ccccc1-2` gave SIAE inh 3.5, HTRA1 inh 5.3, TCR-CD3 inh 8.9, mABHD4 FP 13.8 and PRMT1 inh 0.7.
COC(=O)C[C@@H]1CC[C@H]2[C@@H](COc3ccc(NC(=O)c4ccc(C(F)(F)F)cc4)cc3C(=O)N2C)O1 was read as SIAE inh 0.6, mABHD4 FP 1.8 and PRMT1 inh 0.7.
Cc1ccc(-n2nc(C)c3c2OC(N)=C(C#N)C3c2ccncc2)cc1 (stereo not given) was read as SIAE inh 19.2*, HTRA1 inh 8.8, TCR-CD3 inh 2.8, mABHD4 FP 22.4, PRMT1 inh 1.7 and SIAE inh conf 4.8.
S=C(Nc1cccc(Br)c1)OC1CCC12CCC(c1ccccc1)CC2 (stereo not given) was read as SIAE inh -8.7, mABHD4 FP -3.7 and PRMT1 inh -3.7.

Screens (PubChem)
